# ChEMBL document CHEMBL1122573, “Novel N-hydroxyguanidine derivatives as anticancer and antiviral agents” (J Med Chem, 1984)
# Columns and labels:
# [1] = organism: Gallus gallus; assay: Compound dose that inhibits transformation of chick embryo fibroblasts by Rous sarcoma virus, after 15 hr of incubation was determined in vitro. Compound dose that causes 16 % inhibition was reported.; assay type: functional
# Procedure, shortened: (§1)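 Focus-formation assay with Rous sarcoma virus Schmidt-Ruppin subgroup D on confluent secondary chicken fibroblast monolayers (5 × 10^5 cells/plate). Compounds in DMSO (final <1%) were serially diluted from 10^-2 to 10^-5 M solutions before addition. Infection was ~150–200 focus-forming units per dish for 15 h at 37 °C. A 0.9% agar overlay held the same compound dilutions and was re-fed at day 3. Foci were scored 7–10 days post-infection, with virus-only and drug-only controls.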
# [2] = organism: Gallus gallus; assay: Compound dose that inhibits transformation of chick embryo fibroblasts by Rous sarcoma virus, after 15 hr of incubation was determined in vitro. Compound dose that causes 50 % inhibition was reported.; assay type: functional; conditions: read-out: ID50 (the source's name); procedure, shortened: as §1
# [3] = organism: Gallus gallus; assay: Compound dose that inhibits transformation of chick embryo fibroblasts by Rous sarcoma virus, after 15 hr of incubation was determined in vitro. Compound dose that causes 84 % inhibition was reported.; assay type: functional; procedure, shortened: as §1
# [4] = system: L1210; assay: Activity against cultured L1210 leukemic cells was determined in vitro, after 48 h of incubation. Compound dose that causes 16 % inhibition was reported; assay type: functional, Mus musculus
# Procedure, shortened: (§2)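 L1210 cells in RPMI with 10% fetal calf serum, amino acids, vitamins and penicillin-streptomycin, seeded at 4.0–6.0 × 10^4 cells/mL in duplicate per concentration. At least six concentrations in 1:5 dilutions; 24–48 h humidified incubation under 5% CO2. Cells were counted with a Coulter counter, with untreated and Me2SO controls. ID values were derived by a previously described method.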
# [5] = system: L1210; assay: Activity against cultured L1210 leukemic cells was determined in vitro, after 48 hr of incubation. Compound dose that causes 50 % inhibition was reported; assay type: functional; conditions: Mus musculus, L1210, 48 h; read-out: ID50 (the source's name); procedure, shortened: as §2
# [6] = system: L1210; assay: Activity against cultured L1210 leukemic cells was determined in vitro, after 48 hr of incubation. Compound dose that causes 84 % inhibition was reported; assay type: functional, Mus musculus; procedure, shortened: as §2
# [7] = Compound dose that causes lethality by 50 %, was tested in mice; assay type: ADME, organism-based; conditions: mouse, in vivo
# Procedure, shortened: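 C57 Bl/6J mice, six per dose level. Drug was ground with an equal weight of acacia and suspended in saline, then dosed intraperitoneally by body weight.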
# [8] = system: Moloney murine sarcoma virus; assay: Compound was tested for 50% inhibitory dose against Moloney sarcoma virus; assay type: functional; conditions: read-out: ID50 (the source's name)
Structure (SMILES),ID16 [1] [µM],IC50 [2] [µM],ID84 [3] [µM],ID16 [4] [µM],IC50 [5] [µM],ID84 [6] [µM],LD50 [7] [mg/kg],IC50 [8] [µg/mL]
N/C(=N\O)N/N=C/c1cccs1,3.64,11.8,38.04,81.7,34.1,143,,
N/C(=N/N=C/c1ccccn1)NO,1.01,2.76,7.55,4.4,10.9,27,315,
N/C(=N\O)N/N=C/C1CCCCC1,9.11,23.4,60.4,9.34,21.2,48.4,,
N=C(N)NO.O=S(=O)(O)O [HYDROXYGUANIDINE SULFATE],192.7,374,725.8,95.8,59.5,370,,
N=C(N)NO [HYDROXYGUANIDINE],,,,,,,,2
CCCCOc1cccc(/C=N/N=C(\N)NO)c1,2.66,10.2,38.96,3,8.54,24.3,,
CCCCCCOc1cccc(/C=N/N=C(\N)NO)c1,1.18,8.02,54.56,2.96,7.8,20.6,,
COc1cccc(/C=N/NC(=N)NO)c1,7.15,17.8,44.06,4.2,16,60.9,,
Cc1ccsc1/C=N/N=C(/N)NO,5.89,18.5,57.9,16.89,33.2,65.3,,
Cc1cccc(/C=N/N=C(\N)NO)n1,36,114,361.3,19.76,42.1,89.6,,
N/C(=N\O)N/N=C/c1cccc(C(F)(F)F)c1,8.19,18.2,40.61,2.35,15.1,96.4,,
N/C(=N\O)N/N=C/c1cccc(I)c1,0.9,3.45,13.33,4.07,12.5,38.5,190,
NC(/N=N/c1c(O)[nH]c2ccc(F)cc12)=N\O,5.36,18.3,62.25,17.8,48.4,132,,
NC(=O)NO [HYDROXYUREA],,,,1.99,60.6,181,,
N=C(NN)NO,15.63,195,2438,57.1,126,311,,
